TRPC4 inh = blocks the mouse TRPC4 cation channel; B-score at 10 µM; HEK293 TRPC4beta/mu-opioid, DAMGO-evoked Fluo4 calcium flux; active compounds read low; Q9QUQ5; actives 0.39% (n = 300,000);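 active means B-score over 3 SD under the library average, no early fluorescence shift, positive overall ratio signal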
Target sequence (Q9QUQ5 whole entry, looked up): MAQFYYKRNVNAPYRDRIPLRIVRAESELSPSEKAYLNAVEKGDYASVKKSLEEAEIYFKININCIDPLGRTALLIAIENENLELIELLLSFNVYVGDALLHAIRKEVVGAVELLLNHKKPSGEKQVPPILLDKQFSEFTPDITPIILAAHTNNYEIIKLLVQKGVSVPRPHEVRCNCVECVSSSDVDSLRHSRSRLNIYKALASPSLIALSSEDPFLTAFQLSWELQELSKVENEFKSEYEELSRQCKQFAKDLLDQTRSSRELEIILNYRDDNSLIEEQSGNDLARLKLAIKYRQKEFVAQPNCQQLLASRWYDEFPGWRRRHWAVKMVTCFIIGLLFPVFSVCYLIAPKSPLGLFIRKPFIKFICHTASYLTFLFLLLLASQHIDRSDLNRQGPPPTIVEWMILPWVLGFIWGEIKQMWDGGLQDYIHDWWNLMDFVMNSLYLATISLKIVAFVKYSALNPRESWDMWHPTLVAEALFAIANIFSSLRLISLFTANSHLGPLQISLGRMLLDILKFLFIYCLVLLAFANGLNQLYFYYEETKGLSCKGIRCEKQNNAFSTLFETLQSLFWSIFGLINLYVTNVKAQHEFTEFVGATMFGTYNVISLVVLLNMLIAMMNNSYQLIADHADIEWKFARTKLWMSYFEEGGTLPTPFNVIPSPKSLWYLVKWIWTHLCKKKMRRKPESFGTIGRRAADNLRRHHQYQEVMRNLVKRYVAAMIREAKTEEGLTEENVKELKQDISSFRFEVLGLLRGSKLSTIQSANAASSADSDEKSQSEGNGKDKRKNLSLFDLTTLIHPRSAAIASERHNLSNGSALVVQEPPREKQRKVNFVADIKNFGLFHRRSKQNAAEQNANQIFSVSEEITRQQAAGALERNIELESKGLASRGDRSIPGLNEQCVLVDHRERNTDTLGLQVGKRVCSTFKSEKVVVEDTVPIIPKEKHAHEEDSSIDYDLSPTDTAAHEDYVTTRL
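System: stable TRPC4beta/mu-opioid receptor HEK293 cells; Dosing: single-point compound dosing; Measured by: Fluo4 Ca2+ flux fluorescence; Read-out basis: per-well B score of integrated baseline-normalized Fluo4 ratio.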
TRPC4 potent = TRPC4 (mouse) allosteric potentiation; Q9QUQ5; actives 0.42% (n = 310,000); HEK293 TRPC4beta/mu-opioid, DAMGO EC20, Fluo-4 Ca2+ flux; active compounds read high; B-score at 10 µM; AID 2227;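 active means B-score of calcium response area above 5 SD of library B-scores, with initial fluorescence ratio within 5 SD of library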;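 further: B-score of integrated fluorescence ratio over time as area under calcium response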
TRPC6 activator = activators of mouse TRPC6 channel. Q61143. HEK293-TRPC6 membrane potential dye fluorescence; active compounds read high. B-score at 10 µM. actives 0.13% (n = 310,000). AID 2550;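 active means B-score of the integrated fluorescence ratio above library mean plus 3 SD, and starting fluorescence ratio within library mean plus 5 SD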;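 further: higher score means more depolarization so channel activation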
TRPC6 inh = inhibitors of mouse TRPC6 channel | Q61143 | HEK293-TRPC6, membrane potential dye, ACh-evoked depolarization; active compounds read low | B-score at 10 µM | actives 1.1% (n = 310,000) | AID 2553;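 active means B-score under library mean minus 3 SD, initial fluorescence not abnormally high, positive integrated signal ratio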;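 further: B-score derived from integrated fluorescence ratio over the kinetic read; more negative B-score means stronger inhibition of depolarization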
TRPC4 act = TRPC4 (mouse) channel activation; Q9QUQ5; HEK293 TRPC4beta/mu-opioid, Fluo4 calcium fluorescence; active compounds read high; B-score at 10 µM; actives 0.49% (n = 310,000);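 active means B-score above 5 SD of library B-scores, and initial fluorescence ratio not above library mean plus 5 SD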;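 further: positive B-score marks a calcium rise read as TRPC4 activation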
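Assay system: HEK293 stable line with TRPC4beta plus mu-opioid receptor. Times: dye 45 min RT, read 110 s. Measured by: kinetic Fluo4 calcium fluorescence. Measure: B score of integrated ratio. Controls: assay buffer as low control, maximal DAMGO as high control.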
TRPC4 sel inh 2 = mouse TRPC4 off-target activity of TRPC6 inhibitors, second screen | shares compounds with TRPC6 inh | inhibition, % at 10 µM | HEK293 TRPC4/MOR, membrane potential dye fluorescence; channel activated by saturating DAMGO dose | actives 42% (n = 920);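 active means compounds whose fluorescence signal differed from control wells by over 3 SD, either direction, in both duplicate plates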
TRPC4 spec = mouse TRPC4 off-target activity of TRPC6 inhibitors. shares compounds with TRPC6 inh. HEK293 TRPC4/mu-opioid, membrane potential fluorescence. activity change, negative = inhibition, % at 10 µM. actives 61% (n = 920);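 active means rise or fall in signal beyond 3 SD of buffer-only wells in both replicate plates, either sign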;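 further: integrated kinetic ratio of fluorescence range over baseline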
HEK293 MPD ctr 2-1 = second check of TRPC6 inhibitor effects in parental HEK293 cells; shares compounds with TRPC6 inh; parental HEK293 membrane potential dye fluorescence; maximal acetylcholine challenge after compound addition; AID 2779; actives 31% (n = 920); signal change vs control, % at 10 µM;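 active means membrane potential signal moving either way by over 3 SD of the maximum-effect control, in both duplicate plates, meaning non-specific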
HEK293 MPD ctr-1 = parental HEK293 nonspecific activity of TRPC6 inhibitors; shares compounds with TRPC6 inh; parental HEK293 membrane potential dye fluorescence; membrane potential signal change, % at 10 µM; actives 60% (n = 920);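 active means membrane potential signal shifting up or down by more than 3 SD of buffer-only wells, on both duplicate plates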
HEK293 MPD ctr-2 = checks TRPC6 modulator effects in parental HEK293 cells. shares compounds with TRPC6 inh. actives 51% (n = 2,400). membrane potential dye fluorescence. membrane potential signal change, % at 10 µM. AID 488924;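 active means membrane potential signal moves up or down beyond 5 SD from buffer-only wells, on both duplicate plates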
HEK293 MPD ctr 2-2 = second counter-screen for TRPC6 modulators: effect in parental HEK293 cells; membrane potential dye fluorescence; after compound, maximal acetylcholine stimulation; AID 488926; inhibition, % at 10 µM; actives 14% (n = 2,400); shares compounds with TRPC6 inh;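 active means membrane potential signal drops by more than 5 SD from the mean control signal, in both duplicate plates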;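 further: plate controls were acetylcholine ECmax control wells for no effect and buffer only wells for full effect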
TRPC4 ctr mod = mouse TRPC4 off-target activity of TRPC6 modulators | shares compounds with TRPC6 inh | HEK293 TRPC4/mu-opioid, membrane potential fluorescence | actives 69% (n = 2,400) | percent change from control (negative = decrease, positive = increase), % at 10 µM;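 active means membrane potential signal moved up or down beyond 5 SD of buffer control wells, in both duplicate plates, actives on both sides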;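 further: plate controls were assay buffer wells for no effect and DAMGO maximal-effect wells for full effect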
TRPC4/MOR inh 2 = second selectivity test of TRPC6 modulators against mouse TRPC4 | shares compounds with TRPC6 inh | actives 55% (n = 2,400) | HEK293 TRPC4/mu-opioid, membrane potential dye fluorescence; stimulated with maximal-effect DAMGO | inhibition, % at 10 µM;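 active means drop in membrane potential signal beyond 5 SD of the control wells in both duplicate plates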;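 further: TRPC4 counter screen for TRPC6 hits run under conditions tuned for TRPC6 not TRPC4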
TRPC6 block conf = confirmation of mouse TRPC6 inhibitors; inhibition, % at 10 µM; shares compounds with TRPC6 inh; HEK293-TRPC6, membrane potential dye, ACh-evoked depolarization; actives 43% (n = 3,300); AID 488960;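 active means fluorescence ratio falls more than 5 SD below the full-stimulation control mean, in both duplicate runs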;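 further: integrated fluorescence ratio of peak minus minimum over baseline after agonist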
TRPC6 act conf = confirmation of mouse TRPC6 activators; AID 488961; actives 11% (n = 2,800); HEK293-TRPC6 membrane potential dye fluorescence, FDSS; activation, % at 10 µM; shares compounds with TRPC6 inh;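 active means ratio signal rise beyond 5 SD above unstimulated control wells' mean, seen in both duplicate runs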;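 further: plate controls were buffer EC0 wells for no effect and acetylcholine ECmax response for full effect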
Starred values were filed as active, the others as inactive; i = inactive; . = no result shown. Most compounds without a hit are left out; they make up all but 2.3% or so of the library.

SMILES	TRPC4 inh	TRPC4 potent	TRPC6 activator	TRPC6 inh	TRPC4 act	TRPC4 sel inh 2	TRPC4 spec	HEK293 MPD ctr 2-1	HEK293 MPD ctr-1	HEK293 MPD ctr-2	HEK293 MPD ctr 2-2	TRPC4 ctr mod	TRPC4/MOR inh 2	TRPC6 block conf	TRPC6 act conf
Cc1nnc2ccc(-c3cccc(NC(=O)c4ccc(Cl)nc4)c3)nn12	i	i	i	-5.8*	i	.	.	.	.	i	i	-16%*	37%*	48%*	i
CC(=O)Oc1ccc(C23CC4CC(CC(C4)C2)C3)cc1C(=O)O	i	i	i	i	i	.	.	.	.	.	.	.	.	.	.
CC(=O)N1c2ccc(S(=O)(=O)N3CCC(C(=O)Nc4cccc(C(F)(F)F)c4)CC3)cc2CC1C (centres undefined)	i	i	i	i	i	.	.	.	.	.	.	.	.	.	.
CCOC(=O)N1CCN(S(=O)(=O)c2ccc(OCC)c(C)c2)CC1	i	i	12*	-9.9*	i	.	.	.	.	i	i	18%*	i	74%*	128%*
CCn1nnc(NC(=O)c2ccco2)n1	i	i	i	i	i	.	.	.	.	.	.	.	.	.	.
Cc1nc2ncnn2c(N2CCN(c3cccc(C(F)(F)F)c3)CC2)c1C	i	i	13*	i	i	.	.	.	.	338%*	i	65%*	i	i	130%*
COc1ccc([N+](=O)[O-])cc1NCc1cccnc1	i	i	i	i	i	.	.	.	.	.	.	.	.	.	.
O=c1[nH]c(-c2ccccc2)nn1-c1ccc(Br)cc1Br	i	i	i	i	i	.	.	.	.	.	.	.	.	.	.
COC(=O)C1=C(C)N(Cc2ccccc2)C(=NCc2ccccc2)N[C@H]1c1cccc(F)c1	i	i	i	i	i	.	.	.	.	.	.	.	.	.	.
Cc1cccc(NC(=O)CCNS(=O)(=O)c2ccc(Cl)cc2)c1	i	i	i	-5.1*	i	.	.	.	.	i	i	i	i	i	i
CCC(C)n1c(/C=C/c2ccccc2)nc2ccccc21 (centres undefined)	i	i	i	-5.1*	i	.	.	.	.	106%*	i	16%*	i	i	i
NCC(O)COCCC12CC3CC(CC(C3)C1)C2 (centres undefined)	i	i	i	i	i	.	.	.	.	.	.	.	.	.	.
CN(C)Cc1c(O)ccc2cc(-c3nc4ccccc4n3C)c(=O)oc12	i	i	i	-5*	i	.	.	.	.	444%*	i	-24%*	i	i	i
CN1CCN(c2ccc(Cl)cc2NC(=O)c2ccc(S(=O)(=O)N3CCCCCC3)cc2)CC1	i	i	i	i	i	.	.	.	.	.	.	.	.	.	.
CN(C)CCCNc1nc(-c2ccc(Cl)cc2)nc2ccccc12	i	i	i	-7.7*	i	53%*	-31%*	34%*	-414%*	.	.	.	.	70%*	i
Cc1ccc(Cn2c(=N)n(CC(O)c3ccco3)c3ccccc32)cc1 (centres undefined)	-8*	i	i	-5.6*	i	.	.	.	.	178%*	i	33%*	88%*	54%*	.
Cn1c(NCc2ccc(Cl)cc2)nc2ccccc21	i	i	i	i	i	.	.	.	.	.	.	.	.	.	.
Cc1c(C(O)CN2CCN(Cc3ccc4c(c3)OCO4)CC2)c2ccccc2n1C (centres undefined)	i	i	i	-5.1*	i	.	.	.	.	i	i	11%*	88%*	55%*	i
CCOC(=O)N1CCN(S(=O)(=O)c2cc(Br)cnc2N)CC1	i	i	i	-7.2*	i	i	i	i	i	.	.	.	.	i	i
COc1cc2c(cc1OC)CN(C(=O)CCOc1ccccc1C)CC2	i	i	i	i	i	.	.	.	.	.	.	.	.	.	.
C[N+](C)(C)CCOC(=O)C1(c2ccccc2)CCCC1	i	i	i	-8.5*	i	i	i	1.0%*	i	.	.	.	.	69%*	i
CC(=O)Nc1ccc2nc(NS(=O)(=O)c3ccc(C)cc3)sc2c1	i	i	i	i	i	.	.	.	.	.	.	.	.	.	.
CCCCCN(C(=O)CCC(=O)OCC(=O)c1ccc(C(C)CC)cc1)c1c(N)n(CCCC)c(=O)[nH]c1=O (centres undefined)	i	i	i	i	i	.	.	.	.	.	.	.	.	.	.
Cc1cccc(CSC(Nc2ccc(F)cc2)=C(C#N)C#N)c1	i	i	i	-5.2*	i	.	.	.	.	124%*	i	20%*	48%*	56%*	i
O=C1c2ccccc2C(=O)c2c(NCCCN(CCO)CCO)cccc21	i	i	i	-13*	i	.	.	.	.	-304%*	90%*	-49%*	80%*	76%*	i
O=S1OCCN1c1ccccc1 (centres undefined)	i	i	i	i	i	.	.	.	.	.	.	.	.	.	.
CN(CCC(=O)c1ccccc1)CCC(=O)c1ccccc1	i	i	i	-5.3*	i	.	.	.	.	i	i	10%*	i	i	.
O=C(/C=C/c1c(Cl)cccc1Cl)NCCCn1ccnc1	i	i	i	i	i	.	.	.	.	.	.	.	.	.	.

Assay outcomes deposited in PubChem by Johns Hopkins Ion Channel Center.
